Experimental data from ChEMBL document CHEMBL3046122, “Preparation and biological activity of four epiprogoitrin myrosinase-derived products” (2001).
Calls of active or inactive are those of the source. The rule behind the calls is not given here.

Tests used:
[1] = tested on: Lactuca sativa; assay: Toxicity against Lactuca sativa (lettuce) assessed as seed radicle protrusion at low concentration after 7 days; assay type: functional, organism-based
Procedure, shortened: (§1)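 Lettuce (L. sativa cv. Romana) seeds were kept on filter paper at 20 °C for 7 days with each product at 0.4-32.0 mM. Seedlings were scored at the end for abnormalities: root apex necrosis, absent cotyledons, and imbibed seeds with broken coats from starting radicle protrusion.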

[2] = tested on: Lactuca sativa; assay: Toxicity against Lactuca sativa (lettuce) assessed as imbibed seed with broken seed coat at low concentration after 7 days; assay type: functional, organism-based; procedure, shortened: as §1
[3] = tested on: Lactuca sativa; assay: Toxicity against Lactuca sativa (lettuce) assessed as decrease in cotyledons at low concentration after 7 days; assay type: functional, organism-based; procedure, shortened: as §1
[4] = tested on: Lactuca sativa; assay: Toxicity against Lactuca sativa (lettuce) assessed as root apex necrosis at low concentration after 7 days; assay type: functional, organism-based; procedure, shortened: as §1
[5] = tested on: Lactuca sativa; assay: Toxicity against Lactuca sativa (lettuce) assessed as Inhibition of root growth at 0.4 to 2 mM after 7 days relative to control; assay type: functional, organism-based
Procedure, shortened: (§2)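 Lettuce (L. sativa cv. Romana) seeds were kept on filter paper at 20 °C for 7 days with each product at 0.4-32.0 mM. Root length of normal seedlings was measured at the end and given as percent of the untreated control. Three replicates were run.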

[6] = tested on: Lactuca sativa; assay: Antigerminative activity against Lactuca sativa (lettuce) seeds at 2 mM after 7 days relative to control; assay type: functional, organism-based
Procedure, shortened: (§3)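 Lettuce (L. sativa cv. Romana) seeds germinated on filter paper at 20 °C for 7 days with each product at 0.4-32.0 mM. Read-out is the mean percentage of normal seedlings, expressed as percent of the untreated control.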

[7] = tested on: Lactuca sativa; assay: Antigerminative activity against Lactuca sativa (lettuce) seeds at 1.2 mM after 7 days relative to control; assay type: functional; procedure, shortened: as §3
[8] = tested on: Lactuca sativa; assay: Antigerminative activity against Lactuca sativa (lettuce) seeds up to 0.8 mM after 7 days relative to control; assay type: functional, organism-based; procedure, shortened: as §3
[9] = tested on: Lactuca sativa; assay: Toxicity against Lactuca sativa (lettuce) assessed as root tissue rotting at 32 mM after 7 days; assay type: functional, organism-based
[10] = tested on: Lactuca sativa; assay: Toxicity against Lactuca sativa (lettuce) assessed as decrease in root hair at 24 to 32 mM after 7 days; assay type: functional, organism-based
[11] = tested on: Lactuca sativa; assay: Toxicity against Lactuca sativa (lettuce) assessed as branched root formation at low concentration after 7 days; assay type: functional, organism-based
[12] = tested on: Lactuca sativa; assay: Toxicity against Lactuca sativa (lettuce) assessed as Inhibition of root growth at 8 to 32 mM after 7 days relative to control; assay type: functional, organism-based
Procedure, shortened: (§4)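 Lettuce (L. sativa cv. Romana) seeds germinated on filter paper at 20 °C for 7 days with doses of 0.4-32.0 mM. Root length of normal seedlings was measured at the end and expressed as percent of control. Three replicates were run, with standard error given.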

[13] = tested on: Lactuca sativa; assay: Toxicity against Lactuca sativa (lettuce) assessed as Inhibition of root growth at 4 mM after 7 days relative to control; assay type: functional; design: scale not given: the % may be the effect or the level left; procedure, shortened: as §4
[14] = tested on: Lactuca sativa; assay: Antigerminative activity against Lactuca sativa (lettuce) seeds at 24 to 32 mM after 7 days relative to control; assay type: functional, organism-based
Procedure, shortened: (§5)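 Lettuce seeds (L. sativa cv. Romana) incubated on filter paper at 20 °C for 7 days with each product at 0.4-32.0 mM. Read-out was the mean percentage of normal seedlings, expressed as percent of the untreated control.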

[15] = tested on: Lactuca sativa; assay: Antigerminative activity against Lactuca sativa (lettuce) seeds up to 16 mM after 7 days relative to control; assay type: functional, organism-based; procedure, shortened: as §5
[16] = tested on: Lactuca sativa; assay: Toxicity against Lactuca sativa (lettuce) assessed as Inhibition of root growth after 7 days relative to control; assay type: functional, organism-based; procedure, shortened: as §2
[17] = tested on: Lactuca sativa; assay: Antigerminative activity against Lactuca sativa (lettuce) seeds up to 2.4 to 3.2 mM after 7 days relative to control; assay type: functional, organism-based; procedure, shortened: as §3
[18] = tested on: Lactuca sativa; assay: Toxicity against Lactuca sativa (lettuce) assessed as Inhibition of root growth up to 16 mM after 7 days relative to control; assay type: functional, organism-based; procedure, shortened: as §2
[19] = tested on: Lactuca sativa; assay: Antigerminative activity against Lactuca sativa (lettuce) seeds at 0.8 to 20 mM after 7 days relative to control; assay type: functional, organism-based; procedure, shortened: as §3

| SMILES | Activity [1] | Activity [2] | Activity [3] | Activity [4] | Activity [5] | Activity [6] | Activity [7] | Activity [8] | Activity [9] | Activity [10] | Activity [11] | Activity [12] | Activity [13] | Activity [14] | Activity [15] | Activity [16] | Activity [17] | Activity [18] | Activity [19] |
| --- | --- | --- | --- | --- | --- | --- | --- | --- | --- | --- | --- | --- | --- | --- | --- | --- | --- | --- | --- |
| N#CC[C@H](O)[C@@H]1CS1 | Active | Active | Active | Active | Active | Active | 40% | Active | – | – | – | – | – | – | – | – | – | – | – |
| C=C[C@@H]1CNC(=S)O1 | – | – | – | – | – | – | – | – | Active | Active | Active | Active | >40% | Active | inactive | – | – | – | – |
| N#CC[C@H](O)[C@H]1CS1 | Active | Active | Active | Active | – | – | – | – | – | – | – | – | – | – | – | Dose-dependent effect | Active | – | – |
| C=C[C@@H](O)CC#N | Active | Active | Active | Active | – | – | – | – | – | – | – | – | – | – | – | – | – | inactive | Active |
